Source: ChEMBL document CHEMBL4673255, “Acylated 1H-1,2,4-Triazol-5-amines Targeting Human Coagulation Factor XIIa and Thrombin: Conventional and Microscale Synthesis, Anticoagulant Properties, and Mechanism of Action” (J Med Chem, 2020)
pIC50: −log10 of the molar value. The source made the active and inactive calls. The rule behind the calls is not given here.

Key:
[1] = biological target: T1, Coagulation factor XII (Homo sapiens) (UniProt P00748); assay: Binding affinity to human plasma coagulation factor XIIA assessed as compound-adduct formation at molar ratio of 1:20 preincubated for 4 mins followed by desalination and measured after 5 mins by SEC/ESI-TOF mass spectra analysis; type: cell-free
T1 sequence (whole entry): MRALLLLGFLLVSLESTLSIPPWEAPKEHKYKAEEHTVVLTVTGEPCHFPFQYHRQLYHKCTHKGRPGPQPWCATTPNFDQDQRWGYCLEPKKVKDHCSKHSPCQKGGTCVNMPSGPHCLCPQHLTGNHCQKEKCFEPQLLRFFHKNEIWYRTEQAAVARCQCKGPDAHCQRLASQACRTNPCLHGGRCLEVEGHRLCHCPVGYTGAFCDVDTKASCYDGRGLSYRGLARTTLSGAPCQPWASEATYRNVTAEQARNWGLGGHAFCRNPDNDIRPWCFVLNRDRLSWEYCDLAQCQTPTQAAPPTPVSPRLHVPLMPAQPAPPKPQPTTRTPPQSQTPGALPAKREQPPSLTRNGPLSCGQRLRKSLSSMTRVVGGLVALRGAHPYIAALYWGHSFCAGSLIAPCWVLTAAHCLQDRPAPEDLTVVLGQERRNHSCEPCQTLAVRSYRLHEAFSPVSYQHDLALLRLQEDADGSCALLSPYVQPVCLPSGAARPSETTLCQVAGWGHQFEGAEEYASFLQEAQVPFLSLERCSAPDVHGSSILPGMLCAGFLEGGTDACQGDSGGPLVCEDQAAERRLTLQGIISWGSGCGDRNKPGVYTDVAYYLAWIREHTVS
In short: (§1)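 β-FXIIa incubated with inhibitor at a 1:20 molar ratio, then size-exclusion chromatography coupled to ESI-MS to measure the mass of enzyme–inhibitor complexes. Further runs checked complex stability to probe reversibility.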

[2] = biological target: T1, Coagulation factor XII (Homo sapiens); assay: Binding affinity to human plasma coagulation factor XIIA assessed as compound-adduct formation by measuring change in molecular mass at molar ratio of 1:20 measured after 4 mins by SEC/ESI-TOF mass spectra analysis; type: cell-free; in short: as §1
Plasma [3] = assay: Antiplatelet activity in human platelet-rich plasma assessed as inhibition of TRAP6 induced platelet activation by measuring reduction in ATP release at 10 uM preincubated for 20 mins followed by TRAP6 addition and measured after 10 mins by luciferin-based luminescence assay; type: functional, cell-free; settings: time 30.0 min
In short: (§2)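 Platelet activation measured as dense-granule ATP release by firefly luciferase bioluminescence. Compound-treated platelets were activated with MDA-MB-231 cells, thrombin or TRAP-6. TRAP-6-induced signal was set as 100%. Triplicate, mean ± SD.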

Plasma [4] = assay: Antiplatelet activity in human platelet-rich plasma assessed as inhibition of TRAP6 induced platelet activation by measuring reduction in ATP release at 1 uM preincubated for 20 mins followed by TRAP6 addition and measured after 10 mins by luciferin-based luminescence assay; type: functional, cell-free; settings: time 30.0 min; in short: as §2
Plasma [5] = assay: Antiplatelet activity in human platelet-rich plasma assessed as inhibition of thrombin induced platelet activation by measuring reduction in ATP release preincubated for 20 mins followed by thrombin addition and measured after 10 mins by luciferin-based luminescence assay; type: functional, cell-free; settings: time 30.0 min; in short: as §2
Plasma [6] = assay: Antiplatelet activity in human platelet-rich plasma assessed as inhibition of MDA-MB-231 induced platelet activation by measuring reduction in ATP release preincubated for 20 mins followed by tumor cell addition and measured after 30 mins by luciferin-based luminescence assay; type: functional, cell-free; settings: time 50.0 min; in short: as §2
Plasma [7] = assay: Antiplatelet activity in […] assessed as inhibition of TRAP6-induced platelet aggregation at 0.1 to 10 uM by light transmission aggregometry; type: functional; settings: Homo sapiens, dose 0.1-10 µM
Plasma [8] = assay: Antiplatelet activity in […] assessed as inhibition of thrombin-induced platelet aggregation at 1 to 10 uM by light transmission aggregometry; type: functional; settings: Homo sapiens, dose 1-10 µM
Plasma [9] = assay: Antiplatelet activity in […] assessed as inhibition of MDA-MB-231-induced platelet aggregation at 10 uM by light transmission aggregometry; type: functional; settings: Homo sapiens
Plasma [10] = assay: Antiplatelet activity in […] assessed as inhibition of MDA-MB-231-induced platelet aggregation at 1 uM by light transmission aggregometry; type: functional; settings: Homo sapiens
Blood = assay: Anticoagulant activity in human blood assessed as concentration required to double the activated partial thromboplastin time incubated for 1 min followed by aPTT reagent based assay; type: functional
In short: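 Compounds were tested at 300 µM, and the increase was expressed relative to DMSO. The doubling concentration (EC2×) is the concentration prolonging aPTT twofold. At least triplicate, mean ± SD.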

Coagulation factor X = Coagulation factor X (Homo sapiens, UniProt P00742); assay: Inhibition of human coagulation factor Xa using Boc-Ile-Glu-Gly-Arg-AMC as fluorogenic substrate at 5 uM measured at 1 min interval for 1 hr by fluorometric assay relative to control
Chain of Coagulation factor X (P00742 41-179 limits assumed): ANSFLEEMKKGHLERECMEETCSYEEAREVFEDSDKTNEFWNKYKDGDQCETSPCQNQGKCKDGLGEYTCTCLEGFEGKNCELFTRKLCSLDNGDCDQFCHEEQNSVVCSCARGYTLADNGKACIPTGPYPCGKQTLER
Chain of Coagulation factor X (P00742 235-488 limits assumed): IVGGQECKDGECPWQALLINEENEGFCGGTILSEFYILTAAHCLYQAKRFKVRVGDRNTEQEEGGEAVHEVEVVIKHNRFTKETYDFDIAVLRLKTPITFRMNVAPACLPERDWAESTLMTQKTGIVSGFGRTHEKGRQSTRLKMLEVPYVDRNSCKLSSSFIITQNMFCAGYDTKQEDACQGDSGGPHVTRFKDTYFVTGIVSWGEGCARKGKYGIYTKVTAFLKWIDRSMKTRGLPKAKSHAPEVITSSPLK

CCF-STTG1 = assay: Cytotoxicity against human CCF-STTG1 cells assessed as reduction in cell viability at 100 uM incubated for 48 hrs by alamar blue assay relative to control; type: cell-based; settings: ccf-sttg1, 48 h
[11] = biological target: Urokinase-type plasminogen activator (Homo sapiens, UniProt P00749); assay: Inhibition of human uPA using Tos-Gly-Pro-Arg-AMC as fluorogenic substrate measured at 1 min interval for 1 hr by fluorometric assay
[12] = biological target: T2, Fatty-acid amide hydrolase 1 (Rattus norvegicus, UniProt P97612); assay: Inhibition of FAAH in rat brain membrane using N-(2-hydroxyethyl)-4-pyren-1-ylbutanamide as substrate measured after 60 mins by reverse-phase HPLC-based fluorescence assay; type: cell membranes
T2 sequence (P97612 whole entry): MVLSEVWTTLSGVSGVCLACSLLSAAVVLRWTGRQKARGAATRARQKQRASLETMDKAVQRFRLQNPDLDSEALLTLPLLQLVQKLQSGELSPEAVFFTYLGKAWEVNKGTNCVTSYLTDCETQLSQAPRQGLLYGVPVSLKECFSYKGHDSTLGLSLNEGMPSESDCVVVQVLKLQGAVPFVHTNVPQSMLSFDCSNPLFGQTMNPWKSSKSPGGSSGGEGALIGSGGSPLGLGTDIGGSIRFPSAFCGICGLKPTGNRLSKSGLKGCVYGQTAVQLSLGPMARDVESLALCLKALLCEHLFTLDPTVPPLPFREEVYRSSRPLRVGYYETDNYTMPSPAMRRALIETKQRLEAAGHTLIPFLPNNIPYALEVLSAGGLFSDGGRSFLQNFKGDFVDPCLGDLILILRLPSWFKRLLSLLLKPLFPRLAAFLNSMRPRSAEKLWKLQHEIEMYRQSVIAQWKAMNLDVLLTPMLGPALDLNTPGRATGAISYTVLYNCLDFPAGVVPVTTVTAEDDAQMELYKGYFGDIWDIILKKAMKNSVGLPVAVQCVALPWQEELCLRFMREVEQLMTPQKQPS

Plasma [13] = assay: Antiplatelet activity in […] assessed as inhibition of MDA-MB-231-induced platelet aggregation at 0.1 to 10 uM by light transmission aggregometry; type: functional; settings: Homo sapiens, dose 0.1-10 µM

Structure (SMILES) | Activity [1] | Activity [2] [Da] | inhibition (Plasma [3]) | inhibition (Plasma [4]) | inhibition (Plasma [5]) | inhibition (Plasma [6]) | inhibition (Plasma [7]) | inhibition (Plasma [8]) | inhibition (Plasma [9]) | inhibition (Plasma [10]) | 2aPTT (Blood) [µM] | inhibition (Coagulation factor X) [%] | Activity (CCF-STTG1) [%] | pIC50 [11] | pIC50 [12] | inhibition (Plasma [13])
Nc1nc(-c2ccccn2)nn1C(=O)c1ccc2ccccc2c1 | inactive | 154 | Active | inactive | Dose-dependent effect | Dose-dependent effect | inactive | Active | Active | Active | 107 | 48 | 36 | 5.17 | < 5.30 | –
Nc1nc(-c2ccccn2)nn1C(=O)c1cccc2ccccc12 | – | – | – | – | – | – | – | – | – | – | 236 | – | – | < 5.30 | < 5.30 | inactive
